Source: ChEMBL document CHEMBL2093137, “WHO-TDR NTD Screening”
Converted amounts (≈) assume the structure as drawn.

Legend:
[1] = WHO-TDR: Cytotoxicity; assay type: toxicity, cell-based; settings: human, MRC5 cells
Plasmodium falciparum K1 = test: WHO-TDR: Malaria; assay type: functional, organism-based, Homo sapiens; settings: Erythrocyte
Outline: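 Values are IC50 figures for antiplasmodial potency. They come from a whole-organism screen of 10,000 diverse Life Chemicals compounds against Plasmodium falciparum K1 growing inside human red blood cells, run by previously published standard procedures.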

Trypanosoma cruzi = test: WHO-TDR: Chagas disease; assay type: functional, organism-based, Homo sapiens; settings: MRC5
Outline: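 Following previously published standard procedures, with a reference drug as positive control, a whole-organism assay was run on Trypanosoma cruzi Tulahuen CL2 beta-galactosidase strain amastigotes inside MRC-5SV2 human lung fibroblast host cells. The 10,000 compounds tested formed a diverse Life Chemicals library filtered for drug-likeness and reactive groups. Results are expressed as IC50 for antiparasitic potency.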

[2] = test system: Trypanosoma brucei brucei; test: WHO-TDR: Human African Trypanosomiasis (HAT); assay type: functional, organism-based; settings: Squib-427
Outline: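 Values are IC50 figures for antiparasitic potency. They come from a whole-organism screen of 10,000 diverse Life Chemicals compounds against bloodstream-form Trypanosoma brucei (Squib 427 strain).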

Leishmania infantum = test: WHO-TDR: Leishmaniasis; assay type: functional, organism-based, Mus musculus; settings: Macrophage
Outline: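 Values are IC50 figures for antiparasitic potency. They come from a whole-organism screen of a 10,000-compound diverse Life Chemicals library against Leishmania infantum MHOM/MA(BE)/67 amastigotes inside murine peritoneal macrophage host cells.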

Schistosoma mansoni = test: WHO-TDR: Schistosomiasis; assay type: functional; parameters: concentration or dose not given beside the values
Outline: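 A diverse library of 10,000 compounds from Life Chemicals, filtered for drug-likeness and reactive groups, was screened against whole larval and/or adult Schistosoma mansoni worms of the Puerto Rican strain. Previously published standard procedures were followed, with a reference drug as positive control. Activity is given as percent inhibition and as IC50.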

Onchocerca ochengi = test: WHO-TDR: Onchocerciasis; assay type: functional; parameters: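 at 12.5 µM on microfilariae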
Outline: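 A diverse library of 10,000 compounds from Life Chemicals, filtered for drug-likeness and reactive groups, was screened against whole microfilariae of Onchocerca ochengi or Onchocerca lienalis. These animal pathogens served as stand-ins for the human parasite. Activity is given as percent inhibition and as IC50.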

Brugia malayi = test: WHO-TDR: Lymphatic Filariasis; assay type: functional; parameters: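 tested at 10 µM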
Outline: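 A diverse library of 10,000 compounds from Life Chemicals was screened against Brugia malayi microfilariae in a whole-organism assay. The library had been filtered for drug-likeness and reactive groups. Activity is given as percent inhibition and as IC50.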

SMILES | IC50 [1] [µg/mL] | IC50 (Plasmodium falciparum K1) [µg/mL] | IC50 (Trypanosoma cruzi) [µg/mL] | IC50 [2] [µg/mL] | IC50 (Leishmania infantum) [µg/mL] | % Inhibition (Schistosoma mansoni) [%] | % Inhibition (Onchocerca ochengi) [%] | % Inhibition (Brugia malayi) [%]
O=C(Nc1nnc(-c2ccc(Br)s2)o1)C1CCCN1S(=O)(=O)c1cccs1 (stereo unspecified) | > 14.7 | > 14.7 | > 14.7 | 6.68 (≈ 13.6 µM) | 0.475 (≈ 0.971 µM) | 8.3 | 0 | 0
Cc1cc(-c2nnc(NC(=O)C3CCCCN3S(=O)(=O)c3cccs3)o2)nn1C (stereo unspecified) | 4.91 (≈ 11.2 µM) | > 13.1 | 4.26 (≈ 9.75 µM) | 4.14 (≈ 9.49 µM) | 4.24 (≈ 9.71 µM) | 0 | 100 | 33.33
O=S(=O)(c1cccc(F)c1)N1CCN(c2ccc(-c3ccncc3)nn2)CC1 | > 12 | > 12 | > 12 | > 12 | 0.388 (≈ 0.971 µM) | 0 | 0 | 33.33
Cc1nnc(NC(=O)CSc2nc(-c3ccccc3)c(N)s2)s1 | > 10.9 | > 10.9 | > 10.9 | > 10.9 | 0.353 (≈ 0.971 µM) | 16.7 | 0 | 33.33
COc1cccc(OCC(=O)N2CCN(c3nccn3-c3cccc(Cl)c3)CC2)c1 | > 13.9 | 12.2 (≈ 28.5 µM) | 9.15 (≈ 21.4 µM) | 4.61 (≈ 10.8 µM) | 0.45 (≈ 1.05 µM) | 0 | 0 | 0
COc1ccc(OC)c2sc(N(CCCn3ccnc3)C(=O)COc3ccccc3)nc12 | 4.9 (≈ 10.8 µM) | 3.16 (≈ 6.98 µM) | 4.77 (≈ 10.5 µM) | 4.75 (≈ 10.5 µM) | > 14.7 | 0 | 100 | 0
COc1ccc2nc(-c3ccc(OC)c(NC(=O)c4c(F)cccc4Cl)c3)cn2n1 | > 12.8 | > 12.8 | > 12.8 | > 12.8 | 0.415 (≈ 0.972 µM) | 0 | 0 | 0
CC(C)(C)n1ncc2c(=O)n(CCC(=O)Nc3ccc4c(c3)OCO4)cnc21 | > 11.5 | > 11.5 | > 11.5 | > 11.5 | > 11.5 | 100 | 0 | 20
O=C(Nc1ccc(SCC(=O)N2CCc3ccccc32)nn1)c1ccccc1F | > 12.3 | > 12.3 | > 12.3 | > 12.3 | 0.397 (≈ 0.972 µM) | 0 | 0 | 0
Cc1cc(C(=O)Nc2nc(-c3cccnc3)cs2)on1 | > 8.59 | > 8.59 | 4.16 (≈ 14.5 µM) | > 8.59 | 0.278 (≈ 0.971 µM) | 25 | 0 | 20
O=S(=O)(c1ccc2ccccc2c1)N1CCN(c2ccc(Nc3cccnc3)nn2)CC1 | > 13.4 | > 13.4 | > 13.4 | > 13.4 | 0.434 (≈ 0.972 µM) | 0 | 0 | 0
CCOc1ccc(-c2ccc(=O)n(CCCC(=O)Nc3ccccc3SC)n2)cc1 | > 12.7 | > 12.7 | 8.92 (≈ 21.1 µM) | > 12.7 | > 12.7 | 0 | 100 | 0
COc1cc(OC)cc(C(=O)N2CCN(c3nccn3-c3cccc(Cl)c3)CC2)c1 | > 13.9 | 6.13 (≈ 14.4 µM) | 4.18 (≈ 9.78 µM) | 4.5 (≈ 10.5 µM) | 4.5 (≈ 10.5 µM) | 0 | 100 | 0
CC(C)(C)C(=O)N1CCN(c2ccc(-c3ccncc3)nn2)CC1 | > 9.76 | > 9.76 | > 9.76 | > 9.76 | > 9.76 | 100 | 0 | 33.33
Cc1ccc(C)c2sc(N(CCCn3ccnc3)C(=O)Cc3ccc(F)cc3)nc12 | 3.26 (≈ 7.73 µM) | 3.4 (≈ 8.04 µM) | 0.495 (≈ 1.17 µM) | 3.98 (≈ 9.41 µM) | 4.46 (≈ 10.6 µM) | 0 | 100 | 0
O=C(COc1ccc(Cl)cc1)NCCCn1nc(-c2ccc(F)cc2)ccc1=O | > 12.5 | > 12.5 | > 12.5 | > 12.5 | > 12.5 | 16.7 | 100 | 0
O=C(NCCNc1ccc(Nc2ccncc2)nn1)Nc1ccc(Cl)cc1 | > 11.5 | > 11.5 | > 11.5 | > 11.5 | > 11.5 | 0 | 100 | 0
COc1cccc(C2C(S(=O)(=O)c3ccc(C)cc3)=C(O)C(=O)N2c2ccc(C)cc2)c1 (stereo unspecified) | > 13.5 | > 13.5 | > 13.5 | > 13.5 | > 13.5 | 0 | 100 | 20
CCn1nc(C(=O)Nc2nnc(CCSc3ccccc3)o2)cc1C | > 10.7 | > 10.7 | > 10.7 | > 10.7 | > 10.7 | 0 | 100 | 0
CCc1cccc2sc(NC(=O)C3CCCCN3S(C)(=O)=O)nc12 (stereo unspecified) | > 11 | > 11 | 3.8 (≈ 10.3 µM) | 3.09 (≈ 8.4 µM) | > 11 | 0 | 100 | 0
COc1cc(C)ccc1S(=O)(=O)NCCCn1nc(-c2ccc(F)cc2)ccc1=O | 10 (≈ 23.2 µM) | > 12.9 | > 12.9 | > 12.9 | > 12.9 | 0 | 100 | 0
CCSc1ccccc1C(=O)Nc1nnc(Cc2cccs2)o1 | 9.48 (≈ 27.5 µM) | > 10.4 | 3.48 (≈ 10.1 µM) | 3.35 (≈ 9.71 µM) | 0.336 (≈ 0.973 µM) | 33.3 | 0 | 0
